# Experimental data taken from ChEMBL document CHEMBL5335786, “Bioorthogonal activation of prodrugs, for the potential treatment of breast cancer, using the Staudinger reaction” (RSC Med Chem, 2023).
# Activity calls are given as the source filed them. No cut-off for these calls is given here.
# Experiments:
# [1] = Selectivity index, ratio of IC50 for mouse L929 cells to IC50 for human MCF7 cells; format: toxicity; conditions: L929 cells and MCF7 cells, read-out: Ratio IC50
# How it was run: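 MTT assay on MCF-7 (RPMI, 5% FBS) and L929 (DMEM, 10% FBS) at 37 °C, 5% CO2. Some cells were first given 50 μM azido-sugar for 72 h. Cells were seeded at 4 × 10⁴ or 1 × 10⁵ cells/mL for 24 h, then treated with 0.001–10 μM for 72 h. MTT 0.5 mg/mL, 4 h, DMSO, A570; untreated control; triplicate; IC50 from fitted curves; ratio L929/MCF-7.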
# [2] = Cytotoxicity against Tetra-O-acetyl-azidomannosamine engineered mouse L929 cells incubated for 72 hrs by MTT assay; format: toxicity, cell-based; conditions: L929 cells engineered with Tetra-O-acetyl-azidomannosamine
# How it was run: (§1)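 L929 cells grown in DMEM with 10% FBS at 37 °C, 5% CO2. Cells were pre-labelled with 50 μM Ac4ManNAz for 72 h, then seeded at 1 × 10⁵ cells per mL. After 24 h they were exposed to prodrug at 0.001–10 μM for 72 h. MTT (0.5 mg mL⁻¹, 4 h) was added, formazan dissolved in DMSO, A570 read. Untreated cells served as control. Triplicates; IC50 from fitted curve; mean ± SEM.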
# [3] = test system: MCF7; experiment: Anticancer activity against Tetra-O-acetyl-azidomannosamine engineered human MCF7 cells incubated for 72 hrs by MTT assay; format: functional, cell-based; conditions: MCF7, 72 h
# How it was run: as §1, with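 “MCF-7 cells” for “L929 cells”, “in RPMI 1640” for “in DMEM”, “with 5%” for “with 10%”, “at 4” for “at 1”, “× 10⁴” for “× 10⁵”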
# [4] = test system: L929; experiment: Induction of azide reporter generation in mouse L929 cells at 50 uM incubated for 72 hrs by confocal laser microscopy; format: functional, cell-based
# How it was run: (§2)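 Cells seeded at 4 × 10⁴ per mL (MCF-7) or 1 × 10⁴ per mL (L929) in glass-bottom dishes and kept with azido sugar at 37 °C for 72 h. Washed cells were labelled with 20 μM DBCO-Cy5 for 1 h at 37 °C, formaldehyde-fixed and DAPI-mounted. Confocal imaging; mean fluorescence intensity quantified; mean ± SEM, n = 3.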
# [5] = test system: MCF7; experiment: Induction of azide reporter generation in human MCF7 cells at 50 uM incubated for 72 hrs by confocal laser microscopy; format: functional, cell-based; how it was run: as §2
# [6] = test system: MCF7; experiment: Induction of azide reporter generation in human MCF7 cells at 50 uM incubated for 72 hrs by Western blot analysis; format: functional, cell-based
# How it was run: (§3)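 Cells seeded at 4 × 10⁴ per mL (MCF-7, RPMI/5% FBS) or 1 × 10⁴ per mL (L929, DMEM/10% FBS) and fed azido sugar at 37 °C for 72 h. RIPA lysates were cleared, protein-normalised and reacted with 0.5 μM phosphine-PEG3-biotin for 12 h at RT. 20 μg protein run on 8% SDS-PAGE, transferred to PVDF, blocked in BSA/TBST, probed overnight at 4 °C with streptavidin-HRP, ECL detection.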
# [7] = test system: L929; experiment: Induction of azide reporter generation in mouse L929 cells at 50 uM incubated for 72 hrs by Western blot analysis; format: functional, cell-based; how it was run: as §3
# [8] = test system: MCF7; experiment: Anticancer activity against human MCF7 cells assessed as cell viability at 50 uM by MTT assay relative to control; format: functional; conditions: read-out: Activity
IC50 [3] [µM],SMILES,selectivity ratio [1],IC50 at 72 h [2] [µM],Activity [4],Activity [5],Activity [6],Activity [7],viability at 50 µM [8] [%]
–,O=C(Nc1ccc(N(CCCl)CCCl)cc1)c1ccccc1P(c1ccccc1)c1ccccc1,2,–,–,–,–,–,–
0.2,COc1cccc2c1C(=O)c1c(O)c3c(c(O)c1C2=O)C[C@@](O)(C(=O)CO)C[C@@H]3OC1C[C@@H](NC(=O)c2ccccc2P(c2ccccc2)c2ccccc2)[C@@H](O)[C@@H](C)O1 (some centres undefined),2,7.7,–,–,–,–,–
–,CC(=O)OC[C@H]1OC(OC(C)=O)[C@@H](NC(=O)CN=[N+]=[N-])[C@@H](OC(C)=O)[C@@H]1OC(C)=O (some centres undefined),–,–,Active,Active,Active,Active,100
–,CC(=O)N[C@H]1[C@H]([C@H](OC(C)=O)[C@@H](CN=[N+]=[N-])OC(C)=O)O[C@@](OC(C)=O)(C(=O)O)C[C@@H]1OC(C)=O,–,–,inactive,Active,Active,inactive,100
–,"CC(=O)N[C@H]1[C@H]([C@H](O)[C@H](O)CN=[N+]=[N-])OC(O)(C(=O)O)C[C@@H]1O (single isomer, unassigned)",–,–,inactive,Active,Active,inactive,100
